Screens from PubChem BioAssay.
Sampled rows, rich in hits. Any-hit rate of the full collection: about 4.1%.
SMARCA2 act: activators of SMARCA2 function | MG213 cells, MMTV-luciferase reporter, dexamethasone, overnight | activation, % at 9.1 µM | hit rate 1% among 370,000 | AID 652017; in the data active means activation above about 7.8%
MPTP block: permeability transition pore inhibition; isolated mouse mitochondria, Ca2+ swelling absorbance, 30 min; AID 602449; hit rate 1.4% among 360,000; inhibition, % at 10 µM;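 active means inhibition of 50% or more, scaled per plate between neutral and stimulator controls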
MC4R barr agon: activates human MC4R beta-arrestin recruitment. P32245. U2OS MC4R beta-arrestin complementation, luminescence; percent of melanotan II response, DMSO zero. activation, % at 8.9 µM. hit rate 0.98% among 360,000. AID 540308;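 active means activation above a per-plate cutoff, the mean activation of sample wells on that plate plus 3 SD, cut at about 8% in these data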
MC4R antagonist: antagonists of human melanocortin 4 receptor (MC4R). hit rate 0.48% among 360,000. MC4R-expressing cells, MTII-stimulated cAMP, LANCE TR-FRET. inhibition, % at 6.5 µM. AID 540295. P32245;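 active means inhibition above its plate's cutoff, the mean of tested wells on that plate plus 3 SD, cut at about 29% in these data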
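Material: U2OS-MC4R stable cell line | Reagent: Melanotan II challenge after compound preincubation | Doses: One concentration, 6.5 µM nominal | Incubation: 30-min compound preincubation, 1-h Melanotan II challenge, 1-h detection, room temperature | Signal: TR-FRET cAMP assay | Replicates: One well per compound, no replicates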
ATG4B inh: inhibitors of human ATG4B cysteine protease. inhibition, % at 8.33 µM. hit rate 0.51% among 340,000. ATG4B cleavage of LC3-PLA2, NBD-HPC fluorescence, 1 h; in the data active means inhibition above about 40%
MC4R barr conf: human MC4R beta-arrestin agonism confirmation | shares compounds with MC4R barr agon | U2OS MC4R beta-arrestin recruitment, luminescence; scaled DMSO 0%, Melanotan II 100% | activation, % at 8.9 µM | hit rate 31% among 2,400 | AID 602192;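 active means mean activation across replicates above the hit cutoff set in the earlier primary screen, cut at about 8% in these data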
MOR-DOR barr ag: counter-screen for MC4R agonists: agonists of mu-delta opioid heterodimer | U2OS PathHunter beta-arrestin, beta-gal luminescence; percent of deltorphin B response, DMSO zero | activation, % at 9.2 µM | shares compounds with MC4R barr agon | hit rate 5.8% among 2,400 | AID 602194;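 active means mean activation across replicates exceeds the hit threshold derived in the earlier primary screen, cut at about 18% in these data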
Target sequence (P35372 whole entry, looked up): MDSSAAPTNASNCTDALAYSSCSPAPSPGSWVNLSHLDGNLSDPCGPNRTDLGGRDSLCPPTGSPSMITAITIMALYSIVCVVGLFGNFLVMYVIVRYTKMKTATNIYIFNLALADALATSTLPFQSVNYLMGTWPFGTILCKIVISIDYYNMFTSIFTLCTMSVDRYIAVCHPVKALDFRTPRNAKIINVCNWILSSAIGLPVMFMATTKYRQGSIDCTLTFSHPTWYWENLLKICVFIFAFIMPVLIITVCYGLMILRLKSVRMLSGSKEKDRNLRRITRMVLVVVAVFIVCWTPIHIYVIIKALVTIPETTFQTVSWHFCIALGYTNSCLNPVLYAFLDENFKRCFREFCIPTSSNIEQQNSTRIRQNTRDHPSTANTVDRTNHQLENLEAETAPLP
Target sequence (P41143 whole entry, looked up): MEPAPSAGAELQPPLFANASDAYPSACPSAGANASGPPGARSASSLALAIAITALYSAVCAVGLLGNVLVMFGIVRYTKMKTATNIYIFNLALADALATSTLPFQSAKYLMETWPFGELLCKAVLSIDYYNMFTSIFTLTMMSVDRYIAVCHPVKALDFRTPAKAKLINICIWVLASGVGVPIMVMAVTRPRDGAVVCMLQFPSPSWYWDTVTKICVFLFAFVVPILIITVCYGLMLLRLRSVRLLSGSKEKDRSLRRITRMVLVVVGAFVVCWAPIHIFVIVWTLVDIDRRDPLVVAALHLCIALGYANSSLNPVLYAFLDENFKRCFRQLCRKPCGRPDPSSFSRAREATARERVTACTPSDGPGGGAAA
Of the large screens only hits and unclear results are named; the others gave an inactive call (follow-up assays come after a bar, where shown).

CCCCN1CC[C@H](C)Oc2cc(Br)ccc2S1(=O)=O	none (no result: MPTP block, MC4R barr agon, MC4R antagonist, ATG4B inh)
C#CCNC(=O)C[C@H]1C[C@@]2(C(=O)OC)C(=C[C@H](COCc3ccccc3)O[C@@H]2C)N(Cc2ccc3c(c2)OCO3)C1=O	none (no result: MPTP block, MC4R barr agon, MC4R antagonist, ATG4B inh)
O=C(N/N=C/c1cccc(OCc2ccccc2)c1)c1ccc(Br)cc1	MC4R barr agon 17.4 | MC4R barr conf inactive | MOR-DOR barr ag inactive
CN(C)c1ccc(/C=C/c2cccc[n+]2[O-])cc1	none
CCOc1ccc(CNC(=O)CCc2cn(Cc3ccccc3)c3ccccc23)cc1	MC4R barr agon 13 | MC4R barr conf 10 | MOR-DOR barr ag inactive
CN(CCCS(=O)(=O)[O-])c1ccc(/C=C/c2ccc3ccccc3[n+]2C)cc1	none
O=C1NC(=O)C2(CCCc3ccc(N(CCO)CCO)cc32)N1 (stereo not given)	none (no result: MPTP block, MC4R barr agon, MC4R antagonist, ATG4B inh)
CC(=O)CC[C@@H]1CC[C@]2(CCCN(S(=O)(=O)c3ccccc3)C2)O1	none (no result: MPTP block, MC4R barr agon, MC4R antagonist, ATG4B inh)
COc1ccc(Cn2c(O)c(C=Nc3ccc(OC)cc3)c3ccccc3c2=O)cc1	none
CCCc1cc(=O)oc2cc3oc(C)c(C)c3cc12	MC4R barr agon 13 | MC4R barr conf inactive | MOR-DOR barr ag inactive
O=c1c2ccccc2nc(SCc2nc3ccccc3s2)n1Cc1ccco1	MC4R barr agon 11 | MC4R barr conf inactive | MOR-DOR barr ag inactive
COC(=O)[C@]12C[C@H](CC(=O)NCc3ccccc3)C(=O)N(Cc3cccc4ccccc34)C1=C[C@H](C(C)(C)C)O[C@@H]2C	none (no result: MPTP block, MC4R barr agon, MC4R antagonist, ATG4B inh)
CCC(C)[C@H](NC(=O)[C@H](CC(C)C)NC(=O)OC(C)(C)C)C(=O)N[C@@H](Cc1ccccc1)C(=O)OC (stereo not given in full)	none (no result: MPTP block, MC4R barr agon, MC4R antagonist, ATG4B inh)
CCOC(=O)N1CCN(C(=O)c2cc(COc3ccc4ncccc4c3)on2)CC1	none
CCOc1ccc(-c2cc(CCCC(=O)NCCc3ccc(OC)c(OC)c3OC)no2)cc1	MC4R barr agon 24 | MC4R barr conf inactive | MOR-DOR barr ag inactive
CCc1ccc(C(O)c2ncc(-c3ccc4ccccc4c3)[nH]2)cc1 (stereo not given)	MC4R barr agon 17 (no result: ATG4B inh) | MC4R barr conf inactive | MOR-DOR barr ag inactive
O=C(Nc1ccccc1F)c1oc2ccccc2c1NC(=O)C1CC1	MC4R barr agon 9.6 | MC4R barr conf inactive | MOR-DOR barr ag inactive
CCOC(=O)c1sc2ccccc2c1OC(=O)c1ccccc1	none
CC(=O)C(c1ccccc1)C(c1ccccc1)C(C)[N+](=O)[O-] (stereo not given)	MC4R barr agon 21 | MC4R barr conf inactive | MOR-DOR barr ag inactive
Cc1ccc(NC(=O)c2cc(-c3ccc(C)c(C)c3O)n[nH]2)cc1C	none
O=C(Nc1scc(-c2ccccc2)c1C(=O)O)c1ccccc1F	none
COc1ccc(C(C)=O)cc1COc1ccc(Cl)cc1Cl	MC4R barr agon 11 | MC4R barr conf inactive | MOR-DOR barr ag inactive
O=C(CSc1nc(-c2ccc(F)cc2)cc(C(F)(F)F)n1)Nc1ccc2c(c1)OCO2	MC4R barr agon 17 | MC4R barr conf inactive | MOR-DOR barr ag inactive
O=c1c(Cl)c(N/N=C/c2ccc(Br)cc2)cnn1-c1ccccc1	MC4R barr agon 16 | MC4R barr conf 12 | MOR-DOR barr ag inactive
Cc1nc2c(sc(=S)n2Cc2ccco2)c(=O)n1CC(=O)Nc1cc(F)ccc1F	MC4R barr agon 12 | MC4R barr conf inactive | MOR-DOR barr ag inactive
O=C(Nc1ccccc1OC(F)F)c1oc2ccccc2c1COc1ccccc1	MC4R barr agon 27.0 | MC4R barr conf 13.8 | MOR-DOR barr ag inactive
Cc1nnc(NCc2ccco2)s1	none
COc1ccccc1N1CCN(C(=O)CCCCCn2c(=S)[nH]c3cc4c(cc3c2=O)OCO4)CC1	none (no result: ATG4B inh)
c1cc2c3c(cccc3c1)C(N1CCOCC1)=N2	none
COc1ccc(/C=N\NC(=O)c2cc(OCC(F)(F)F)ccc2OCC(F)(F)F)cc1	MC4R barr agon 11 | MC4R barr conf inactive | MOR-DOR barr ag inactive
O=C(Nc1ccc(Cl)c(Cl)c1)c1csc(-c2ccccc2)n1	MC4R barr agon 19.8 | MC4R barr conf inactive | MOR-DOR barr ag inactive
O=C(c1cnn(-c2ccccc2)c1)c1cc(F)ccc1O	none
CCC12CCCN3CCC4(C(=C(C(=O)OC)C1)Nc1ccccc14)C32 (stereo not given)	MC4R barr agon 10 | MC4R barr conf inactive | MOR-DOR barr ag inactive
COc1ccc(-c2sc3ccc(N4CCOCC4)cc3c2C#CC2(O)CCCCC2)cc1	MC4R barr agon 32 | MC4R barr conf 45 | MOR-DOR barr ag inactive
CCOC(=O)CCCN1CC(O)=C(c2nc(-c3ccc(Cl)cc3)cs2)C1=N	MC4R barr agon 23 | MC4R barr conf inactive | MOR-DOR barr ag inactive
C[C@H]1C(C(=O)N(C)C2CCCCC2)=Cc2c(n(-c3ccc(F)cc3)c(=O)n2CCCOc2ccccc2)C=C1c1ccccc1	none (no result: MPTP block, MC4R barr agon, MC4R antagonist, ATG4B inh)
CCCC[C@H]1C2CC(OC(=O)Nc3ccccc3C(F)(F)F)C(C2)[C@H]2CCCCN21 (stereo not given in full)	none (no result: MPTP block, MC4R barr agon, MC4R antagonist, ATG4B inh)
CCC(N=c1cc(-c2ccc(OC)c(OC)c2)oc2ccc(C)cc12)C(=O)O (stereo not given)	none
